Data as given in PubChem BioAssay.
Records with an inconclusive call do not appear.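 The calls were made as follows, unless noted: active = inhibition over a set limit, the all-compound mean plus 3 SD, in both replicate runs; inconclusive = over that limit in just one replicate run; inactive = at or under that limit in both runs.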

Tests used:
[1] = S. cerevisiae growth inhibition in permissive medium (OD615), pilot counter-assay for S. cerevisiae lifespan shortening project, permissive growth control (AID 705;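 active = growth inhibition above 25% in both replicates, a cutoff set 3 SD above the mean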); settings: OD615, 24 h, at 10 µM, hits give high values
Procedure, shortened: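 System: S. cerevisiae with engineered DeaD lifespan system / Measured by: absorbance (optical density) at 615 nm / Read-out: reduction in yeast growth (OD615) / Times: 4 h cell pre-growth, 24 h exposure at 30 °C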

[2] = S. cerevisiae growth inhibition in restrictive medium, OD615, pilot screen, restrictive growth control, yeast lifespan reduction project (AID 706;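 active = growth inhibition above a set limit, 3 SD over mean compound inhibition, in both replicates, cut at about 43% in these data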;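 also: modified DeaD lifespan yeast strain shifted to restrictive glucose medium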); settings: OD615, 48 h, at 10 µM, hits give high values
Procedure, shortened: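 System: Engineered S. cerevisiae DeaD strain | Buffer or medium: Glucose-based CSMM-D restrictive medium | Schedule: 4 h pre-incubation, 48 h exposure at 30 °C | Technique: Optical density at 615 nm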

[3] = doxorubicin toxicity protection in MRP-1 cells – H69AR cells, CellTiter-Glo, duplicate, MRP-1 activator project, pilot screen (AID 807;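 active = viability increase at or above a cutoff of the median across tested compounds plus 3 SD, cut at about 8.5% in these data, passing the limit was not always enough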;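 also: compound pretreatment 18-22 h then 72 h combined with doxorubicin; 0% = doxorubicin alone and 100% = vehicle without doxorubicin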); settings: H69AR viability with doxorubicin, CellTiter-Glo luminescence; at 10 µM; hits give high values
[4] = viability of HCT116 without oncogenic beta-catenin – human colon tumor cells, pilot screen (AID 823;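 active = cell viability at or below a set limit in both duplicate runs, the limit being the all-compound median minus 4 SD, cut at about 23% in these data, passing the limit was not always enough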;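 also: 0% = wells killed by 20 µM Hyamine and 100% = untreated DMSO cell wells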); settings: HCT116 beta-catenin knockout viability, CellTiter-Glo, 60 h; at 10 µM; hits give low values
[5] = viability of PTEN-null HCT116 cells – cell-based, HCT116 clonal line, CellTiter-Glo, pilot screen (AID 824;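 active = viability at or below 27.92% in each of two runs, the all-compound median minus 4 SD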;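 also: 0% = 20 µM Hyamine control and 100% = vehicle cell control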); settings: HCT116 PTEN-deleted viability, 60 h, at 10 µM, hits give low values
[6] = RAM pathway blockade in budding yeast – dse1pr::URA3 reporter, 5-FOA selection, pilot screen (AID 869);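 also: 0% = DMSO wells with no growth and 100% = 10 µM 1-NA-PP1 with full growth; RAM network block rescues cells from 5-FOA so hits raise OD615 growth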; settings: S. cerevisiae dse1pr::URA3 5-FOA growth, OD615, 2 d; at 10 µM; hits give high values; strain carries analog-sensitive mutant Cbk1 kinase
[7] = RAM signaling pathway blockade in yeast – S. cerevisiae, Pdr1DBD-CYC8 efflux-inhibited sensitized strain, primary screen (AID 1298;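 active = RAM network inhibition above 8.4% in each of two replicates, 3 SD over the compound average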;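 also: 0% = DMSO untreated cells without growth and 100% = 10 µM 1-NA-PP1 full growth; higher means more yeast growth rescued from 5-FOA killing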); settings: S. cerevisiae cbk1-as DSE1-URA3 strain, 5-FOA growth OD615, 2 d; at 50 µM; hits give high values

Cn1c(NC(=O)c2cc(Br)ccc2Cl)cc(=O)n(C)c1=O
inactive: growth inhibition [1] 5.54% | growth inhibition [2] -8.75% | viability increase [3] -3.46% | viability [4] 96.8% | viability [5] 90.7% | inhibition [6] 1.64% | RAM network inhibition [7] 1.23%

Cc1nnc(NC(=O)c2oc3cc(C)c(C)cc3c2C)s1
inactive: growth inhibition [1] -3.77% | growth inhibition [2] -4.99% | viability increase [3] -0.05% | viability [4] 105% | viability [5] 99.8% | inhibition [6] 1.64% | RAM network inhibition [7] 5.7%

CS(=O)(=O)N(Cc1ccc(C(=O)NCc2ccco2)cc1)c1ccccc1
inactive: growth inhibition [1] -6.5% | growth inhibition [2] -0.32% | viability increase [3] -3.9% | viability [4] 94% | viability [5] 100% | inhibition [6] -0.1% | RAM network inhibition [7] 4.76%

Cc1cccc(-n2c(Cc3cc(=O)[nH]c(=O)[nH]3)nnc2SCC(=O)NCC2CCCO2)c1 (stereo not drawn)
inactive: growth inhibition [1] -2.17% | growth inhibition [2] -13.5% | viability increase [3] -2.52% | viability [4] 93.5% | viability [5] 92.3% | inhibition [6] 0.535% | RAM network inhibition [7] -1.56%

COc1cc(C(=O)NCC(c2ccco2)N2CCCC2)ccc1OCc1c(C)noc1C (stereo not drawn)
inactive: growth inhibition [1] 0.045% | growth inhibition [2] -23.7% | viability increase [3] -4.73% | viability [4] 82.7% | viability [5] 83.8% | inhibition [6] 1.03% | RAM network inhibition [7] 3.83%

Cn1c(=O)oc2cc(S(=O)(=O)NCCN3CCN(c4ccccc4F)CC3)ccc21
inactive: growth inhibition [1] -14.7% | growth inhibition [2] 0.235% | viability increase [3] -2.88% | viability [4] 100% | viability [5] 88.8% | inhibition [6] 0.835% | RAM network inhibition [7] 1.48%

O=C(Nc1ccccc1C(=O)N1CCOCC1)c1ccco1
inactive: growth inhibition [1] -6.66% | growth inhibition [2] -11.1% | viability increase [3] -0.74% | viability [4] 101% | viability [5] 105% | inhibition [6] 0.27% | RAM network inhibition [7] 2.67%

COc1ccc(-n2c(Cn3c(=O)sc4ccccc43)nnc2SCC(=O)N2CCCC2)cc1
inactive: growth inhibition [1] -1.82% | growth inhibition [2] 17.8% | viability increase [3] 0.25% | viability [4] 104% | viability [5] 102% | inhibition [6] 1.5% | RAM network inhibition [7] 3.39%

COc1ccc(Cc2nc(-c3ccc(-n4cccc4)cc3)no2)cc1
inactive: growth inhibition [1] 0.23% | growth inhibition [2] -11.5% | viability increase [3] 3.66% | viability [4] 98.3% | viability [5] 88% | inhibition [6] 3.82% | RAM network inhibition [7] 3.16%

CN1C(=O)c2cccc(NC(=O)C3CCCCC3)c2C1=O
inactive: growth inhibition [1] -7.12% | growth inhibition [2] 6.03% | viability increase [3] -1.21% | viability [4] 107% | viability [5] 93% | inhibition [6] 0.445% | RAM network inhibition [7] -0.16%

N#Cc1cn(CC(=O)NCC2CCCO2)c2ccccc12 (stereo not drawn)
inactive: growth inhibition [1] 1.68% | growth inhibition [2] -3% | viability increase [3] -1.75% | viability [4] 93.1% | viability [5] 91.4% | inhibition [6] 1.1% | RAM network inhibition [7] 5.31%

CCc1ccccc1NC(=O)c1cc(-c2cccc(O)c2)on1
inactive: growth inhibition [1] -21.2% | growth inhibition [2] -5.59% | viability increase [3] -1.49% | viability [4] 98% | viability [5] 96% | inhibition [6] 4.72% | RAM network inhibition [7] 8.2%

CCC(CC)C(=O)Nc1cc(C)c2c(=O)oc3ccccc3c2n1
inactive: growth inhibition [1] -17.2% | growth inhibition [2] -12.2% | viability increase [3] -5.01% | viability [4] 62.5% | viability [5] 64.2% | inhibition [6] 2.33% | RAM network inhibition [7] 9.87%

COc1ccc(C(=O)N2CCN(c3c(C)cccc3C)CC2)cc1OC
inactive: growth inhibition [1] -19.6% | growth inhibition [2] -4.21% | viability increase [3] 0.4% | viability [4] 80.8% | viability [5] 72% | inhibition [6] 0.89% | RAM network inhibition [7] 1.36%

COC(=O)COC(=O)c1ccc(Oc2nc(OC)nc(N(C)C)n2)cc1
inactive: growth inhibition [1] -10.3% | growth inhibition [2] -13.7% | viability increase [3] 0.83% | viability [4] 103% | viability [5] 104% | inhibition [6] 1.35% | RAM network inhibition [7] 2.76%

COc1ccc(C(=O)Nc2cc3c(cc2C#N)OCO3)cc1S(=O)(=O)N1CCN(C)CC1
inactive: growth inhibition [1] -18.3% | growth inhibition [2] -21.2% | viability increase [3] 1.53% | viability [4] 100% | viability [5] 101% | inhibition [6] 0.975% | RAM network inhibition [7] 5.27%

CC(C)(C)c1ccc(-c2nnc3sc(-c4ccccn4)nn23)cc1
inactive: growth inhibition [1] -19.2% | growth inhibition [2] -24.6% | viability increase [3] 0.61% | viability [4] 100% | viability [5] 89.2% | inhibition [6] 2.01% | RAM network inhibition [7] 1.31%

CC(C)c1ccccc1NC(=O)CCCC(=O)O
inactive: growth inhibition [1] -2.18% | growth inhibition [2] -0.2% | viability increase [3] -0.29% | viability [4] 96.9% | viability [5] 102% | inhibition [6] 0.36% | RAM network inhibition [7] 2.42%

COc1ccc(S(=O)(=O)NCCSc2ccc(C)cc2)cc1OC
inactive: growth inhibition [1] 1.08% | growth inhibition [2] 1.66% | viability increase [3] -2.26% | viability [4] 85.8% | viability [5] 86.1% | inhibition [6] 1.18% | RAM network inhibition [7] 2.65%

COc1ccc(S(=O)(=O)NCCN2CCOCC2)c2ccccc12
inactive: growth inhibition [1] -1.53% | growth inhibition [2] -2.08% | viability increase [3] -1.32% | viability [4] 101% | viability [5] 95.1% | inhibition [6] -0.495% | RAM network inhibition [7] 1.53%

COC(=O)CSc1ccc2nnc(-c3ccc(OC)c(OC)c3)n2n1
inactive: growth inhibition [1] -10.3% | growth inhibition [2] -18.4% | viability increase [3] -0.56% | viability [4] 106% | viability [5] 107% | inhibition [6] -0.01% | RAM network inhibition [7] 3.82%

Cc1csc(NC(=O)CNS(=O)(=O)c2cccs2)n1
inactive: growth inhibition [1] -4.12% | growth inhibition [2] -18.9% | viability increase [3] -2.55% | viability [4] 93.4% | viability [5] 86.8% | inhibition [6] 0.795% | RAM network inhibition [7] 2.18%

C=C(C)Cn1c(CNC(C)=O)nc2ccccc21
inactive: growth inhibition [1] -12.2% | growth inhibition [2] -25.6% | viability increase [3] -0.52% | viability [4] 108% | viability [5] 94.3% | inhibition [6] 0.645% | RAM network inhibition [7] 3.9%

Nc1ccc2nc3n(c(=O)c2c1)CCC3
inactive: growth inhibition [1] -2.62% | growth inhibition [2] 4.83% | viability increase [3] 1.87% | viability [4] 104% | viability [5] 108% | inhibition [6] 1.44% | RAM network inhibition [7] 3.92%
